Converted amounts (≈) assume the structure as drawn.
Legend:
Mycobacterium avium [1] = assay: Antimicrobial activity against Mycobacterium avium My 330/88 after 21 days; type: functional; conditions: 504 h
HeLa = assay: Cytotoxicity against human HeLa cells after 72 hrs; type: functional; conditions: for CC50: Homo sapiens, HeLa, 72 h
Outline: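 About 10,000 cells per well in RPMI 1640 were preincubated 48 h without compound. The 10 test concentrations were then applied onto the monolayers and incubated 72 h at 37 °C in humidified 5% CO₂. Monolayers fixed with glutaraldehyde, stained with 0.05% methylene blue, and eluted with 0.33 N HCl; optical density measured at 630 nm.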

Mycobacterium kansasii [2] = assay: Antimicrobial activity against Mycobacterium kansasii My 6509/96 after 7 days; type: functional; conditions: 168 h
Outline: (§1)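 Run in Šula semisynthetic liquid medium containing bovine serum. Compounds added as DMSO solutions at final concentrations of […]. Each strain was also inoculated onto Löwenstein–Jensen medium to control inoculum sterility and growth.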

Mycobacterium kansasii [3] = assay: Antimicrobial activity against Mycobacterium kansasii My 6509/96 after 14 days; type: functional; conditions: 336 h; outline: as §1
[4] = test system: Mycobacterium tuberculosis; assay: Antimicrobial activity against Mycobacterium tuberculosis My 331/88 after 21 days; type: functional; conditions: 504 h
Mycobacterium kansasii [5] = assay: Antimicrobial activity against Mycobacterium kansasii My 235/80 after 7 days; type: functional; conditions: 168 h; outline: as §1
Mycobacterium avium [6] = assay: Antimicrobial activity against Mycobacterium avium My 330/88 after 14 days; type: functional; conditions: 336 h
Mycobacterium kansasii [7] = assay: Antimicrobial activity against Mycobacterium kansasii My 235/80 after 14 days; type: functional; conditions: 336 h; outline: as §1
Mycobacterium kansasii [8] = assay: Antimicrobial activity against Mycobacterium kansasii My 6509/96 after 21 days; type: functional; conditions: 504 h; outline: as §1
[9] = test system: Mycobacterium tuberculosis; assay: Antimicrobial activity against Mycobacterium tuberculosis My 331/88 after 14 days; type: functional; conditions: 336 h
K562 = assay: Antiproliferative activity against human K562 cells after 72 hrs; type: functional; conditions: K562, 72 h
Outline: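 About 10,000 suspension cells per well in RPMI 1640 with 10% heat-inactivated FBS and penicillin/streptomycin, without HEPES. Exposed to 10 concentrations for 72 h at 37 °C in humidified 5% CO₂. Wells diluted 1:50 in CASYTON and counted electronically, each result the mean of three successive counts. GI50 is where the concentration–response curve crosses 50% of control cell count.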

Mycobacterium kansasii [10] = assay: Antimicrobial activity against Mycobacterium kansasii My 235/80 after 21 days; type: functional; conditions: 504 h; outline: as §1
L929 = assay: Antiproliferative activity against mouse L929 cells after 72 hrs; type: functional; conditions: L929, 72 h
Outline: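 About 10,000 adherent cells per well in RPMI 1640 with 10% heat-inactivated FBS and penicillin/streptomycin, without HEPES. Exposed to 10 concentrations for 72 h at 37 °C in humidified 5% CO₂. Monolayers fixed with glutaraldehyde, stained 15 min with 0.05% methylene blue, and eluted with 0.33 N HCl; OD read at 630 nm. GI50 derived from dose–response curves relative to control.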

Candida albicans [11] = assay: Antifungal activity against Candida albicans ATCC 44859 after 48 hrs; type: functional; conditions: ATCC 44859, 48 h
Outline: (§2)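 Modified NCCLS M27-A broth microdilution with clinical isolates subcultured on Sabouraud dextrose agar. Suspensions diluted 1:50 in RPMI 1640 to give a final inoculum of 0.5–2.5×10³ CFU/mL for yeasts or 0.5–5×10⁴ CFU/mL for molds. The RPMI had L-glutamine, no bicarbonate, and 0.165 M MOPS to pH 7.0. Twofold dilutions from 250 to 0.49. Plates held at 35 °C, humid, without agitation. MIC is the lowest concentration giving ≥80% inhibition versus drug-free control, read at 24 and 48 h.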

Trichophyton benhamiae [12] = assay: Antifungal activity against Trichophyton mentagrophytes 445 after 120 hrs; type: functional, Arthroderma benhamiae
Outline: (§3)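 Same modified M27-A microdilution with the mold inoculum of 0.5–5×10⁴ CFU/mL. Medium was RPMI 1640 with L-glutamine, no bicarbonate, and 0.165 M MOPS at pH 7.0. Twofold dilutions from 250 to 0.49. Incubated at 35 °C in a humid atmosphere.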

Candida albicans [13] = assay: Antifungal activity against Candida albicans ATCC 44859 after 24 hrs; type: functional; conditions: ATCC 44859, 24 h; outline: as §2
Trichosporon beigelii [14] = assay: Antifungal activity against Trichosporon beigelii 1188 after 24 hrs; type: functional; outline: as §2
Lichtheimia corymbifera [15] = assay: Antifungal activity against Absidia corymbifera 272 after 24 hrs; type: functional; outline: as §2
Pichia kudriavzevii [16] = assay: Antifungal activity against Candida krusei E28 after 24 hrs; type: functional; outline: as §2
Candida tropicalis [17] = assay: Antifungal activity against Candida tropicalis 156 after 48 hrs; type: functional; outline: as §2
Candida tropicalis [18] = assay: Antifungal activity against Candida tropicalis 156 after 24 hrs; type: functional; outline: as §2
Aspergillus fumigatus [19] = assay: Antifungal activity against Aspergillus fumigatus 231 after 48 hrs; type: functional; outline: as §2
Lichtheimia corymbifera [20] = assay: Antifungal activity against Absidia corymbifera 272 after 48 hrs; type: functional; outline: as §2
Trichosporon beigelii [21] = assay: Antifungal activity against Trichosporon beigelii 1188 after 48 hrs; type: functional; outline: as §2
Nakaseomyces glabratus [22] = assay: Antifungal activity against Candida glabrata 20/I after 24 hrs; type: functional; outline: as §2
Trichophyton benhamiae [23] = assay: Antifungal activity against Trichophyton mentagrophytes 445 after 72 hrs; type: functional, Arthroderma benhamiae; outline: as §3
Pichia kudriavzevii [24] = assay: Antifungal activity against Candida krusei E28 after 48 hrs; type: functional; outline: as §2
Aspergillus fumigatus [25] = assay: Antifungal activity against Aspergillus fumigatus 231 after 24 hrs; type: functional; outline: as §2
Nakaseomyces glabratus [26] = assay: Antifungal activity against Candida glabrata 20/I after 48 hrs; type: functional; outline: as §2

SMILES | MIC (Mycobacterium avium [1]) [µM] | CC10 (HeLa) [mg/L] | CC50 (HeLa) [mg/L] | MIC (Mycobacterium kansasii [2]) [µM] | MIC (Mycobacterium kansasii [3]) [µM] | MIC [4] [µM] | MIC (Mycobacterium kansasii [5]) [µM] | MIC (Mycobacterium avium [6]) [µM] | MIC (Mycobacterium kansasii [7]) [µM] | MIC (Mycobacterium kansasii [8]) [µM] | MIC [9] [µM] | GI50 (K562) [mg/L] | MIC (Mycobacterium kansasii [10]) [µM] | GI50 (L929) [mg/L] | MIC (Candida albicans [11]) [µM] | MIC (Trichophyton benhamiae [12]) [µM] | MIC (Candida albicans [13]) [µM] | MIC (Trichosporon beigelii [14]) [µM] | MIC (Lichtheimia corymbifera [15]) [µM] | MIC (Pichia kudriavzevii [16]) [µM] | also measured
Sc1nnnn1-c1ccc(Cl)cc1 | > 500 | 26.4 (≈ 124 µM) | 48.9 (≈ 230 µM) | 250 (≈ 53.2 µg/mL) | 500 (≈ 106 µg/mL) | > 500 | 500 (≈ 106 µg/mL) | > 500 | > 500 | > 500 | 500 (≈ 106 µg/mL) | 42.6 (≈ 200 µM) | > 500 | > 50 |  |  |  |  |  |  | 
Cc1ccc(-n2nnnc2SCc2ccccc2)cc1 |  | 4 (≈ 14.2 µM) | 19.7 (≈ 69.8 µM) | 16 (≈ 4.52 µg/mL) | 32 (≈ 9.04 µg/mL) | 125 (≈ 35.3 µg/mL) | 16 (≈ 4.52 µg/mL) | 62.5 (≈ 17.6 µg/mL) | 32 (≈ 9.04 µg/mL) | 250 (≈ 70.6 µg/mL) | 32 (≈ 9.04 µg/mL) | 24.3 (≈ 86.1 µM) | 250 (≈ 70.6 µg/mL) | 12.5 (≈ 44.3 µM) | > 250 | 62.5 (≈ 17.6 µg/mL) | > 250 | > 250 | > 250 | > 250 | MIC (Candida tropicalis [17]): > 250 µM; MIC (Candida tropicalis [18]): > 250 µM; MIC (Aspergillus fumigatus [19]): 250 µM (≈ 70.6 µg/mL); MIC (Lichtheimia corymbifera [20]): > 250 µM; MIC (Trichosporon beigelii [21]): > 250 µM; MIC (Nakaseomyces glabratus [22]): > 250 µM; MIC (Trichophyton benhamiae [23]): 31.3 µM (≈ 8.84 µg/mL); MIC (Pichia kudriavzevii [24]): > 250 µM; MIC (Aspergillus fumigatus [25]): 62.5 µM (≈ 17.6 µg/mL); MIC (Nakaseomyces glabratus [26]): > 250 µM
Sc1nnnn1-c1ccc(Cl)c(Cl)c1 | > 500 | 18.1 (≈ 73.2 µM) | 33.3 (≈ 135 µM) | 250 (≈ 61.8 µg/mL) | 500 (≈ 124 µg/mL) | 250 (≈ 61.8 µg/mL) | 500 (≈ 124 µg/mL) | > 250 | 500 (≈ 124 µg/mL) | 500 (≈ 124 µg/mL) | 250 (≈ 61.8 µg/mL) | 31 (≈ 125 µM) | 500 (≈ 124 µg/mL) | 33.4 (≈ 135 µM) |  |  |  |  |  |  | 
NNC(=O)c1ccncc1 [ISONIAZID] | > 250 |  |  | 4 (≈ 0.549 µg/mL) | 4 (≈ 0.549 µg/mL) | 1 (≈ 0.137 µg/mL) | > 250 | > 250 | > 250 | 8 (≈ 1.1 µg/mL) | 0.5 (≈ 0.0686 µg/mL) |  | > 250 |  |  |  |  |  |  |  | 
Cc1ccc(-n2nnnc2S)cc1 | > 500 | 33 (≈ 172 µM) | > 50 | 500 (≈ 96.1 µg/mL) | 500 (≈ 96.1 µg/mL) | > 500 | 500 (≈ 96.1 µg/mL) | 500 (≈ 96.1 µg/mL) | > 500 | > 500 | 500 (≈ 96.1 µg/mL) | 42.8 (≈ 223 µM) | > 500 | > 50 |  |  |  |  |  |  | 
C[C@]12CC[C@@H]3c4ccc(OCCCCCCCSc5nnnn5-c5ccccc5)cc4CC[C@H]3[C@@H]1CCC2=O |  | 20.3 (≈ 37.3 µM) | > 50 |  |  | > 500 |  |  | > 500 | > 500 | > 500 | > 50 | > 500 | > 50 | > 250 | > 250 | > 250 | > 250 | > 250 | > 250 | MIC (Candida tropicalis [17]): > 250 µM; MIC (Candida tropicalis [18]): > 250 µM; MIC (Aspergillus fumigatus [19]): > 250 µM; MIC (Lichtheimia corymbifera [20]): > 250 µM; MIC (Trichosporon beigelii [21]): > 250 µM; MIC (Nakaseomyces glabratus [22]): > 250 µM; MIC (Trichophyton benhamiae [23]): > 250 µM; MIC (Pichia kudriavzevii [24]): > 250 µM; MIC (Aspergillus fumigatus [25]): 250 µM (≈ 136 µg/mL); MIC (Nakaseomyces glabratus [26]): > 250 µM
